Reference: ChEMBL document CHEMBL5058577, “EUbOPEN Chemogenomics Library 2 (Multiplex)” (2022)

System: HEK-293T
Test: Multiplex assay against HEK293T
Format: toxicity, cell-based
Details: human
Procedure, shortened: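 Per cents of healthy-nucleus cells form the tubulin, mitochondrial-mass and membrane-permeability phenotype values. Live cells were stained at seeding with Hoechst33342, BioTracker Green Microtubule Cytoskeleton Dye, MitoTracker Red and Annexin V Alexa Fluor 680. After compound addition they were imaged on a CQ1 microscope at 37°C and 5% CO2, and CellPathfinder machine-learning gating split them into Hoechst high-intensity objects or normal cells, normal cells into healthy, pyknosed or fragmented nuclei, and pyknosed cells into mitotic or apoptotic.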

[1] = 12 h, 1 µM, compound concentration 1 uM, replicate 1
[2] = 12 h, 1 µM, compound concentration 1 uM, replicate 2
[3] = 12 h, 10 µM, compound concentration 10 uM, replicate 1
[4] = 12 h, 10 µM, compound concentration 10 uM, replicate 2
[5] = 24 h, 1 µM, compound concentration 1 uM, replicate 1
[6] = 24 h, 1 µM, compound concentration 1 uM, replicate 2
[7] = 24 h, 10 µM, compound concentration 10 uM, replicate 1
[8] = 24 h, 10 µM, compound concentration 10 uM, replicate 2
[9] = 48 h, 1 µM, compound concentration 1 uM, replicate 1
[10] = 48 h, 1 µM, compound concentration 1 uM, replicate 2
[11] = 48 h, 10 µM, compound concentration 10 uM, replicate 1
[12] = 48 h, 10 µM, compound concentration 10 uM, replicate 2

Cc1noc(-c2ccc(-c3ccc(CC(=O)O)cc3)cc2)c1NC(=O)O[C@H](C)c1ccccc1Cl
Population Apoptotic (%) [1]: 29% | Population Fragmented Nuclei (%) [1]: 7% | Population Healthy Nuclei (%) [1]: 79% | Population Hoechst High Intensity Objects (%) [1]: 5% | Population Membrane Permeable-Phenotype (%) [1]: 0% | Population Mitochondria Different-Phenotype (%) [1]: 38% | Population Mitotic Cells (%) [1]: 70% | Population Normal (%) [1]: 94% | Population Pyknosed Nuclei (%) [1]: 13% | Population Tubulin-Different-Phenotype (%) [1]: 29% | Total Cell Count [1]: 403 | Population Apoptotic (%) [2]: 59% | Population Fragmented Nuclei (%) [2]: 4% | Population Healthy Nuclei (%) [2]: 77% | Population Hoechst High Intensity Objects (%) [2]: 11% | Population Mitochondria Different-Phenotype (%) [2]: 69% | Population Mitotic Cells (%) [2]: 40% | Population Normal (%) [2]: 88% | Population Pyknosed Nuclei (%) [2]: 17% | Population Tubulin-Different-Phenotype (%) [2]: 28% | Total Cell Count [2]: 296 | Population Apoptotic (%) [3]: 51% | Population Fragmented Nuclei (%) [3]: 11% | Population Healthy Nuclei (%) [3]: 68% | Population Hoechst High Intensity Objects (%) [3]: 7% | Population Membrane Permeable-Phenotype (%) [3]: 0% | Population Mitochondria Different-Phenotype (%) [3]: 72% | Population Mitotic Cells (%) [3]: 48% | Population Normal (%) [3]: 92% | Population Pyknosed Nuclei (%) [3]: 20% | Population Tubulin-Different-Phenotype (%) [3]: 65% | Total Cell Count [3]: 295 | Population Apoptotic (%) [4]: 41% | Population Fragmented Nuclei (%) [4]: 8% | Population Healthy Nuclei (%) [4]: 72% | Population Hoechst High Intensity Objects (%) [4]: 14% | Population Mitochondria Different-Phenotype (%) [4]: 69% | Population Mitotic Cells (%) [4]: 58% | Population Normal (%) [4]: 85% | Population Pyknosed Nuclei (%) [4]: 18% | Population Tubulin-Different-Phenotype (%) [4]: 34% | Total Cell Count [4]: 341 | Population Apoptotic (%) [5]: 22% | Population Fragmented Nuclei (%) [5]: 10% | Population Healthy Nuclei (%) [5]: 79% | Population Hoechst High Intensity Objects (%) [5]: 5% | Population Membrane Permeable-Phenotype (%) [5]: 0% | Population Mitochondria Different-Phenotype (%) [5]: 23% | Population Mitotic Cells (%) [5]: 77% | Population Normal (%) [5]: 94% | Population Pyknosed Nuclei (%) [5]: 9% | Population Tubulin-Different-Phenotype (%) [5]: 17% | Total Cell Count [5]: 570 | Population Apoptotic (%) [6]: 40% | Population Fragmented Nuclei (%) [6]: 9% | Population Healthy Nuclei (%) [6]: 80% | Population Hoechst High Intensity Objects (%) [6]: 7% | Population Mitochondria Different-Phenotype (%) [6]: 42% | Population Mitotic Cells (%) [6]: 60% | Population Normal (%) [6]: 92% | Population Tubulin-Different-Phenotype (%) [6]: 20% | Total Cell Count [6]: 378 | Population Apoptotic (%) [7]: 39% | Population Fragmented Nuclei (%) [7]: 7% | Population Healthy Nuclei (%) [7]: 76% | Population Hoechst High Intensity Objects (%) [7]: 8% | Population Membrane Permeable-Phenotype (%) [7]: 1% | Population Mitochondria Different-Phenotype (%) [7]: 58% | Population Mitotic Cells (%) [7]: 60% | Population Normal (%) [7]: 91% | Population Pyknosed Nuclei (%) [7]: 16% | Population Tubulin-Different-Phenotype (%) [7]: 47% | Total Cell Count [7]: 352 | Population Apoptotic (%) [8]: 32% | Population Fragmented Nuclei (%) [8]: 9% | Population Healthy Nuclei (%) [8]: 75% | Population Hoechst High Intensity Objects (%) [8]: 16% | Population Membrane Permeable-Phenotype (%) [8]: 0% | Population Mitochondria Different-Phenotype (%) [8]: 53% | Population Mitotic Cells (%) [8]: 68% | Population Normal (%) [8]: 83% | Population Pyknosed Nuclei (%) [8]: 15% | Population Tubulin-Different-Phenotype (%) [8]: 38% | Total Cell Count [8]: 390 | Population Apoptotic (%) [9]: 17% | Population Fragmented Nuclei (%) [9]: 11% | Population Healthy Nuclei (%) [9]: 82% | Population Hoechst High Intensity Objects (%) [9]: 4% | Population Membrane Permeable-Phenotype (%) [9]: 1% | Population Mitochondria Different-Phenotype (%) [9]: 20% | Population Mitotic Cells (%) [9]: 82% | Population Normal (%) [9]: 95% | Population Pyknosed Nuclei (%) [9]: 5% | Population Tubulin-Different-Phenotype (%) [9]: 14% | Total Cell Count [9]: 930 | Population Apoptotic (%) [10]: 35% | Population Fragmented Nuclei (%) [10]: 12% | Population Healthy Nuclei (%) [10]: 76% | Population Membrane Permeable-Phenotype (%) [10]: 0% | Population Mitochondria Different-Phenotype (%) [10]: 34% | Population Mitotic Cells (%) [10]: 64% | Population Pyknosed Nuclei (%) [10]: 10% | Population Tubulin-Different-Phenotype (%) [10]: 21% | Total Cell Count [10]: 494 | Population Apoptotic (%) [11]: 38% | Population Fragmented Nuclei (%) [11]: 10% | Population Healthy Nuclei (%) [11]: 79% | Population Hoechst High Intensity Objects (%) [11]: 6% | Population Membrane Permeable-Phenotype (%) [11]: 0% | Population Mitochondria Different-Phenotype (%) [11]: 40% | Population Mitotic Cells (%) [11]: 61% | Population Normal (%) [11]: 93% | Population Pyknosed Nuclei (%) [11]: 10% | Population Tubulin-Different-Phenotype (%) [11]: 33% | Total Cell Count [11]: 445 | Population Apoptotic (%) [12]: 46% | Population Fragmented Nuclei (%) [12]: 13% | Population Healthy Nuclei (%) [12]: 74% | Population Hoechst High Intensity Objects (%) [12]: 10% | Population Membrane Permeable-Phenotype (%) [12]: 1% | Population Mitochondria Different-Phenotype (%) [12]: 35% | Population Mitotic Cells (%) [12]: 53% | Population Normal (%) [12]: 89% | Population Pyknosed Nuclei (%) [12]: 11% | Population Tubulin-Different-Phenotype (%) [12]: 25% | Total Cell Count [12]: 508
